Source: PubChem
Shown are actives, neighbours in structure and some others; about 1.6% of the full set was active somewhere.
PAD4 FP inh = inhibitors of human PAD4; Q9UM07; recombinant PAD4, RCA probe fluorescence polarization; inhibition, % at 6.36 µM; 0.41% of 330,000 active;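 active = percent inhibition above a cutoff equal to the mean of all tested compounds plus 3 SD, cut at about 15% in these data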;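 also: 0% = PAD4 with RCA probe and DMSO and 100% = probe without PAD4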
GSTO1 inh = counter-screen for RBBP9 inhibitors: inhibitors of human GSTO1; P78417; recombinant GSTO1, activity-based probe fluorescence polarization; inhibition, % at 5.96 µM; 1.1% of 300,000 active; AID 1974;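 active = inhibition above the campaign mean inhibition plus 3 SD, cut at about 35% in these data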;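 also: 0% = GSTO1-1 with DMSO and 100% = wells lacking GSTO1-1 enzyme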
UBC9 SUMO inh = blocks human SUMOylation mediated by UBC9; P63279; HTRF SUMOylation assay, SAE1/SAE2 + UBC9, in vitro; inhibition, % at 35 µM; 0.36% of 290,000 active; AID 2006; in the data active = inhibition above about 50%, passing the limit was not always enough
JMJD2C inh = human JMJD2C demethylase inhibition; Q9H3R0; GST-JMJD2C(1-420) H3K9me3 demethylation, DELFIA europium; inhibition, % at 2.35 µM; 0.069% of 330,000 active; AID 2099;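 active = more than half of a compound's replicate wells show inhibition beyond 50%, single wells judged on their own value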;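 also: signal counts dimethyl H3K9 product captured on neutravidin plate; 0% = median of DMSO wells and 100% = 0.3 times that DMSO median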
Apaf-1 inh = human Apaf-1 inhibition; O14727; reconstituted apoptosome caspase-3 activity, DEVD-Rh110 fluorescence; inhibition, % at 20 µM; 0.71% of 330,000 active; AID 489030; active = inhibition of at least 40% at 20 µM;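 also: plate controls were DMSO wells for no effect and DEVD-CHO caspase inhibitor wells for full effect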
Target sequence (O14727 whole entry, looked up): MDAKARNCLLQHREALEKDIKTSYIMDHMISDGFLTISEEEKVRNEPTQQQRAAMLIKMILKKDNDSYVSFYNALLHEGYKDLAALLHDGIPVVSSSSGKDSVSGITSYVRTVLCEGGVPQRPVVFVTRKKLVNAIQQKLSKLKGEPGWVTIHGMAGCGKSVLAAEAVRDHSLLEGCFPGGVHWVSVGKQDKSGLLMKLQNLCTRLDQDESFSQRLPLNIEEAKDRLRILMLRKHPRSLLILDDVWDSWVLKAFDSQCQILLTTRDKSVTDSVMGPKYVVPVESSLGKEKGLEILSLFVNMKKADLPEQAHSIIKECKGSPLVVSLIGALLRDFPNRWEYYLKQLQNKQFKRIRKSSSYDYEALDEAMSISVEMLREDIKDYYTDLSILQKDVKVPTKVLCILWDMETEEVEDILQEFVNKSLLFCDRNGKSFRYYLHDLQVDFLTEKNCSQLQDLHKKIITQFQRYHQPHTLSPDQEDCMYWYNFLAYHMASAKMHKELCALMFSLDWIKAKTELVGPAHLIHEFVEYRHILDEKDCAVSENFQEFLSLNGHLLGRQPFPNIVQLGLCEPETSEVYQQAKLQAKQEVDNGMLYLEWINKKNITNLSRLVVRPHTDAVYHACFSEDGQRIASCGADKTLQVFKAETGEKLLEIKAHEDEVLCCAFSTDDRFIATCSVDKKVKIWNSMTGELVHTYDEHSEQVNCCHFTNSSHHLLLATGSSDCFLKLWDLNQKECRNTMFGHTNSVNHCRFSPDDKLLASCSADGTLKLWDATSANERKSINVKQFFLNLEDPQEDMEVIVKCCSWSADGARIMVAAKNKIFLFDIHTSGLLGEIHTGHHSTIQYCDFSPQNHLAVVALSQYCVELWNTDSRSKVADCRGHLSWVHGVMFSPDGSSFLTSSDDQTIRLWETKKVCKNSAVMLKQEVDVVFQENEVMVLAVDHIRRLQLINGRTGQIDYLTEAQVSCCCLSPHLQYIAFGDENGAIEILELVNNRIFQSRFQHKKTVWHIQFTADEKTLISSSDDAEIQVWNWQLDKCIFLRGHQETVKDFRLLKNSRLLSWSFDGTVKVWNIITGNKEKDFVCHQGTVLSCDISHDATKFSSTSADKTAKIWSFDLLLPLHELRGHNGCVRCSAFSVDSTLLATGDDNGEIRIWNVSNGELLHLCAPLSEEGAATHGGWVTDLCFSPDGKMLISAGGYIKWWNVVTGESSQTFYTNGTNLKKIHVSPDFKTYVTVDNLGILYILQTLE
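System – cell-free apoptosome with Apaf-1, procaspase-3 and caspase-9 · Buffer or medium – pH 7.5 Hepes buffer with CHAPS, BSA, DTT · Also added – cytochrome c with DEVD-Rh110 · Times – 30 min compound preincubation, 50 min activation, room temperature · Technique – Rh110 fluorescence intensity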
TDP2 inh = TDP2 (human) inhibition, absorbance primary screen; O95551; recombinant TDP2, T5PNP hydrolysis, p-nitrophenol absorbance 415 nm; inhibition, % at 12.8 µM; 0.34% of 370,000 active;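 active = inhibition above the mean of all tested compounds plus 3 SD, set per campaign, cut at about 25% in these data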;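 also: 0% = DMSO with enzyme and 100% = buffer with substrate but no TDP2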
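test system = human TDP2 enzyme | input = TDP2 enzyme at 120 nM final | medium = 50 mM Tris-HCl pH 7.5 with Mg2+, KCl, DTT, BSA | also added = T5PNP substrate, 5 mM | times = 2 h at 37 °C | technique = epi absorbance | benchmarks = high control without enzyme, low control DMSO plus TDP2 | replication = each compound tested once, singlicate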
Apaf-1 inh conf2 = Apaf-1 inhibition, single-dose confirmed; reconstituted apoptosome, caspase-3 DEVD-Rh110 fluorescence; AID 504614; inhibition, % at 20 µM; shares compounds with Apaf-1 inh; 25% of 1,800 active;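 active = mean inhibition of at least 40% at 20 µM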;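 also: plate controls were DMSO wells for no effect and DEVD-CHO caspase inhibitor control wells for full effect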
Rh110 interf inh = counter-screen for Apaf-1 inhibitors: fluorescence interference; shares compounds with Apaf-1 inh; Rh110 fluorescence interference, quenched caspase reaction; activation (fluorescence interference), % at 20 µM; 1,800 tested, under 10 active; AID 504615;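 active = signal rise of 40% or more at 20 µM, treated as a fluorescence artifact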
Apaf1 inh interf = Apaf-1 inhibitor counter-screen fluorescence artifact | shares compounds with Apaf-1 inh | 460 tested, under 10 active | IC50, µM | fluorescence interference counterscreen, Apaf-1 assay format; call rule not given here
The depositor's hits bear a star; ? = inconclusive; · = no result given.

SMILES	PAD4 FP inh	GSTO1 inh	UBC9 SUMO inh	JMJD2C inh	Apaf-1 inh	TDP2 inh	Apaf-1 inh conf2	Rh110 interf inh	others
CSc1nncc(/C(C)=N\Nc2cccc(C)c2)n1	-4	23	13	-19	61*	-14	10	-5
CCN(CC)C(=O)[C@H]1CC(CC(=O)NCCCN(C)C)C(=O)N2CCc3c([nH]c4ccccc34)[C@]12C (stereo partly drawn)	3	·	·	9	44*	7	10	-1
N=c1n(CC(=O)c2ccc(Br)s2)c2ccccc2n1Cc1ccccc1	-4	-2	4	-1	42*	-13	23	7
CCOC(=O)CC(NC(=O)C(CC)c1ccccc1)c1ccccc1Cl (stereo not drawn)	-1	0	8	2	3	0	·	·
Cc1ccc(N(CC(=O)N/N=C/c2ccc(OC3CSC3)cc2)S(=O)(=O)c2ccccc2)c(C)c1	3	-3	-2	3	63*	2	18	0
COC(=O)C1=C(C)N(Cc2cccc(C(F)(F)F)c2)C(=NCc2ccc3c(c2)OCO3)NC1c1ccc(F)cc1 (stereo not drawn)	·	·	·	·	·	-6	·	·
O=C(N/N=C/c1ccc(-c2ccccc2[N+](=O)[O-])o1)[C@H]1C[C@@H]1c1ccccc1	0	24	-6	15	68*	9	22	2
CCOC(=O)[C@]12CCCC3=C1N(CCC3)C(=O)[C@@H](CC(=O)N1CCCC1)C2	·	·	·	·	·	0	·	·
C[C@H](CO)N1C[C@H](C)[C@@H](CN(C)Cc2ccc(-c3ccccc3)cc2)Oc2c(NC(=O)Cc3ccccc3)cccc2C1=O	0	·	·	23	43*	·	26	-7
CCCCCCCCCCCCOC(=O)C[N+](C)(C)C	-2	5	1	-19	46*	-2	10	1
Cc1cccc(-n2c(CNC(=O)c3ccc(S(=O)(=O)N4CCCC4)cc3)n[nH]c2=S)c1	2	8	3	-21	-14	-7	·	·
CC[C@H](CCCCCCCn1ccc2ccccc21)CCC(=O)N(c1ccccc1)c1ccccc1	·	·	·	·	·	-8	·	·
Cc1ccccc1OCC(O)Cn1c2ccccc2c2ccccc21 (stereo not drawn)	2	3	-27	-1	11	-2	·	·
CCCCCCCCN1C(=O)[C@@H](CC(=O)N2CCCCC2)C[C@@]2(C(=O)OC)C1=C[C@H](C(C)C)O[C@@H]2C1CC1	·	·	·	·	·	4	·	·
Oc1ccc(/C=N\Nc2cc(N3CCOCC3)nc(N3CCOCC3)n2)c(O)c1	-2	26	?	-4	85*	-10	60*	7	Apaf1 inh interf=>100
CN1C(=O)c2cccc3c(S(=O)(=O)NCc4ccco4)ccc1c23	0	1	65	-6	55*	4	16	3
O=C(O[C@@H]1Cc2c(O)cc(O)cc2O[C@@H]1c1cc(O)c(O)c(O)c1)c1cc(O)c(O)c(O)c1	·	·	41	-24	-6	·	·	·
CCOC(=O)N1CCC(NC(=O)CN2C(=O)CSc3ncccc32)CC1	-4	9	6	-4	63*	-6	8	1
CCOc1ccc(C(=O)NC(Cc2ccccc2)C(=O)OC)cc1 (stereo not drawn)	0	6	-11	-82	1	1	·	·
CCn1c2ccccc2c2c3ncc4cccn4c3ccc21	-14	-7	56	-3	62*	13	19	6
COc1ccc(C2CC(=O)Oc3c(C(CCN4CCCC(C)C4)c4ccc(N(C)C)cc4)c(OC)cc(OC)c32)cc1 (stereo not drawn)	2	8	-24	-14	49*	4	18	12
COc1ccc(C(=O)NCCN2C(=O)C3C4C=CC(C4)C3C2=O)cc1OC (stereo not drawn)	·	·	·	·	·	13	·	·
NC(=NCCCCCCN=C(N)/N=C(\N)Nc1ccc(Cl)cc1)/N=C(\N)Nc1ccc(Cl)cc1	-3	1	0	-26	79*	-1	30	3
